Format in all cases: functional
Assay [1] concerns Trichophyton mentagrophytes. In words: Antifungal activity against Trichophyton mentagrophytes after 16 to 18 hrs by serial dilution method. As to conditions: for MIC: Trichophyton mentagrophytes.
For another assay, the system named is Aspergillus flavus. In words: Antifungal activity against Aspergillus flavus after 16 to 18 hrs by serial dilution method. The note with it: for MIC: Aspergillus flavus. The method in brief: (§1)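 The test compound was dissolved in DMF and serially diluted. A standard drop of the prepared microbial culture was added to each dilution, and tubes were incubated at 37 °C for 16–18 h. MIC was taken as the highest dilution that stayed clear with no visible turbidity.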

Another assay deals with Aspergillus fumigatus. Kind of assay: Antifungal activity against Aspergillus fumigatus after 16 to 18 hrs by serial dilution method. As to conditions: for MIC: Aspergillus fumigatus.
The next assay concerns Pseudomonas aeruginosa. In words: Antibacterial activity against Pseudomonas aeruginosa after 16 to 18 hrs by serial dilution method. As to conditions: for MIC: Pseudomonas aeruginosa. The method in brief: as §1
A further assay relates to Talaromyces marneffei. Kind of assay: Antifungal activity against Penicillium marneffei after 16 to 18 hrs by serial dilution method. As to conditions: for MIC: Talaromyces marneffei. The method in brief:
as §1

For another assay, the system named is Klebsiella pneumoniae. Kind of assay: Antibacterial activity against Klebsiella pneumoniae after 16 to 18 hrs by serial dilution method. The note with it: for MIC: Klebsiella pneumoniae.
A further assay has as its system Escherichia coli. In words: Antibacterial activity against Escherichia coli after 16 to 18 hrs by serial dilution method. The note with it: for MIC: Escherichia coli. The essentials:
as §1

The next assay deals with Staphylococcus aureus. In words: Antibacterial activity against Staphylococcus aureus after 16 to 18 hrs by serial dilution method. As to conditions: for MIC: Staphylococcus aureus. The essentials:
as §1

Molecules are shown by their SMILES. In brackets after ≈: the same amount, converted by molar mass.

As usually defined, the MIC is the lowest concentration found to suppress growth. A low value points to greater potency.

For the compound `Cc1ccccc1OCc1ccccc1-c1nnc(-c2ccccc2)o1`, the “inhibition zone (IZ)” value (in assay [1]; in the assay on Aspergillus flavus; with Aspergillus fumigatus; in the assay on Pseudomonas aeruginosa; with Talaromyces marneffei; with Klebsiella pneumoniae) was less than 10 mm throughout. Besides, the “inhibition zone (IZ)” value with Escherichia coli and with Staphylococcus aureus was less than 10 mm in each case. Moreover, the MIC (in assay [1]; in the assay on Aspergillus flavus; in the assay with Aspergillus fumigatus; in the assay with Pseudomonas aeruginosa; against Talaromyces marneffei; in the assay on Klebsiella pneumoniae) was 25 µg/mL (≈ 73 µM) in each case. Moreover, the MIC in the assay with Escherichia coli and with Staphylococcus aureus was 25 µg/mL (≈ 73 µM) in each case.
Consider `Cc1cccc(OCc2ccccc2-c2nnc(-c3ccccc3)o2)c1`, for which the “inhibition zone (IZ)” value (in assay [1]; in the assay on Aspergillus flavus; in the assay with Aspergillus fumigatus; with Pseudomonas aeruginosa; in the assay with Talaromyces marneffei; in the assay on Klebsiella pneumoniae) was less than 10 mm in each case. Moreover, the “inhibition zone (IZ)” value in the assay on Escherichia coli and with Staphylococcus aureus was less than 10 mm throughout. Besides, the MIC (in assay [1]; in the assay on Aspergillus flavus; against Aspergillus fumigatus; with Pseudomonas aeruginosa; in the assay on Talaromyces marneffei; in the assay on Klebsiella pneumoniae) was 25 µg/mL (≈ 73 µM) each time. Besides, the MIC with Escherichia coli and against Staphylococcus aureus was 25 µg/mL (≈ 73 µM) throughout.
Regarding `Cc1ccc(OCc2ccccc2-c2nnc(-c3ccccc3)o2)cc1`, the “inhibition zone (IZ)” value (in assay [1]; with Aspergillus flavus; with Aspergillus fumigatus; with Pseudomonas aeruginosa; in the assay on Talaromyces marneffei; in the assay on Klebsiella pneumoniae) was less than 10 mm in each case. The “inhibition zone (IZ)” value with Escherichia coli and in the assay on Staphylococcus aureus was less than 10 mm in each case. Also, the MIC (in assay [1]; with Aspergillus flavus; against Aspergillus fumigatus; in the assay with Pseudomonas aeruginosa; against Talaromyces marneffei; in the assay with Klebsiella pneumoniae) was 25 µg/mL (≈ 73 µM) each time. In addition, the MIC in the assay on Escherichia coli and in the assay on Staphylococcus aureus was 25 µg/mL (≈ 73 µM) in each case.
For the compound `Clc1ccc(OCc2ccccc2-c2nnc(-c3ccccc3)o2)cc1`, the “inhibition zone (IZ)” value (in assay [1]; in the assay with Aspergillus flavus; in the assay with Aspergillus fumigatus; in the assay with Pseudomonas aeruginosa; in the assay with Talaromyces marneffei; with Klebsiella pneumoniae) was less than 10 mm each time. In addition, the “inhibition zone (IZ)” value in the assay with Escherichia coli and with Staphylococcus aureus was less than 10 mm throughout. For the same compound, the MIC (in assay [1]; against Aspergillus flavus; in the assay with Aspergillus fumigatus; in the assay with Pseudomonas aeruginosa; in the assay with Talaromyces marneffei; against Klebsiella pneumoniae) was 25 µg/mL (≈ 68.9 µM) in each case. Moreover, the minimal inhibitory concentration (MIC) with Escherichia coli and against Staphylococcus aureus was 25 µg/mL (≈ 68.9 µM) each time.
Take `Cc1cc(C)cc(-c2nnc(-c3ccccc3COc3ccccc3C)o2)c1`: the “inhibition zone (IZ)” value was determined as 11 mm in assay [1]; 11 mm in the assay with Aspergillus flavus; 16 mm in the assay on Aspergillus fumigatus; 11 mm in the assay with Pseudomonas aeruginosa; 11 mm in the assay on Talaromyces marneffei; 11 mm in the assay with Klebsiella pneumoniae. For the same compound, the “inhibition zone (IZ)” value with Escherichia coli and in the assay with Staphylococcus aureus was 11 mm throughout. Besides, the MIC turned out to be 12.5 µg/mL (≈ 33.7 µM) in assay [1]; 12.5 µg/mL (≈ 33.7 µM) in the assay on Aspergillus flavus; 6.25 µg/mL (≈ 16.9 µM) in the assay with Aspergillus fumigatus; 12.5 µg/mL (≈ 33.7 µM) in the assay on Pseudomonas aeruginosa; 12.5 µg/mL (≈ 33.7 µM) with Talaromyces marneffei; 12.5 µg/mL (≈ 33.7 µM) in the assay on Klebsiella pneumoniae. Also, the MIC with Escherichia coli and against Staphylococcus aureus was 12.5 µg/mL (≈ 33.7 µM) in each case.

Values taken from ChEMBL document CHEMBL1275272, “Synthesis, characterization and antimicrobial activity of some disubstituted 1,3,4-oxadiazoles carrying 2-(aryloxymethyl)phenyl moiety” (2010).
